Structures are written as SMILES.

We go through seven compounds from ChEMBL document CHEMBL1777792, “Synthesis and evaluation of indole-based new scaffolds for antimicrobial activities--identification of promising candidates” (Bioorg Med Chem Lett, 2011).

The test system of assay [1] is Candida albicans. The assay is described as follows: Antifungal activity against Candida albicans in yeast extract-peptone-glucose medium at 250 ug/ml after 48 hrs by disc diffusion assay in presence of rhodamine 6G. On the technique in general: A growth-free zone around the sample is the usual read-out of agar diffusion tests.
Assay [2] concerns Candida albicans. The assay is described as follows: Antifungal activity against Candida albicans in yeast extract-peptone-glucose medium at 250 ug/ml after 48 hrs by disc diffusion assay in presence of 0.01% of sodium dodecylsulphate. It is filed as functional. As to conditions: read-out: DIZ. Put shortly: (§1)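 C. albicans cells at a set number were spread on YEPD agar, either plain or containing the cell-wall disruptant named in the line (SDS, Congo red or calcofluor white). Compound solution, or the reference solvent as control, was spotted onto 0.5 cm discs placed on the lawn. Plates were incubated at 30 °C and the inhibition zone diameter was measured.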

Assay [3] deals with Escherichia coli. The assay is described as follows: Antibacterial activity against Escherichia coli harboring ampicillin-resistance gene encoding plasmid at 333 ug/ml after 24 hrs by disc diffusion assay. It is filed as functional. To be noted: read-out: DIZ. The procedure, abridged:
(§2)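 Disc diffusion used an E. coli strain carrying a plasmid that encodes an ampicillin-resistance gene. Inhibition zone diameters were recorded and compared against the corresponding solvent controls.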

In assay [4] the test system is Candida albicans. Kind of assay: Antifungal activity against Candida albicans in yeast extract-peptone-glucose medium at 250 ug/ml after 48 hrs by disc diffusion assay. The assay is classed as functional. As to conditions: read-out: DIZ. The procedure, abridged:
as §1

For assay [5], the system named is Candida albicans. The assay is described as follows: Antifungal activity against Candida albicans in yeast extract-peptone-glucose medium at 250 ug/ml after 48 hrs by disc diffusion assay in presence of 150 ug/ml of congo red. It is filed as functional. The procedure, abridged:
as §1

The test system of assay [6] is Candida albicans. The assay is described as follows: Antifungal activity against Candida albicans in yeast extract-peptone-glucose medium at 250 ug/ml after 48 hrs by disc diffusion assay in presence of 100 ug/ml of calcofluor white. The assay is classed as functional. Put shortly: as §1
In assay [7] the test system is Candida albicans. Kind of assay: Antifungal activity against Candida albicans in yeast extract-peptone-glucose medium at 375 ug/ml after 48 hrs by disc diffusion assay. To be noted: read-out: DIZ. It is filed as functional. The procedure, abridged: as §1
Assay [8] concerns Candida albicans. The assay is described as follows: Antifungal activity against Candida albicans in yeast extract-peptone-glucose medium at 375 ug/ml after 48 hrs by disc diffusion assay in presence of rhodamine 6G.
For assay [9], the system named is Candida albicans. The assay is described as follows: Antifungal activity against Candida albicans in yeast extract-peptone-glucose medium at 375 ug/ml after 48 hrs by disc diffusion assay in presence of 150 ug/ml of congo red. The assay is classed as functional. The procedure, abridged:
as §1

For assay [10], the system named is Candida albicans. Kind of assay: Antifungal activity against Candida albicans in yeast extract-peptone-glucose medium at 375 ug/ml after 48 hrs by disc diffusion assay in presence of 100 ug/ml of calcofluor white. The assay is classed as functional. Put shortly:
as §1

In assay [11] the test system is Escherichia coli. The assay is described as follows: Antibacterial activity against Escherichia coli harboring ampicillin-resistance gene encoding plasmid at 500 ug/ml after 24 hrs by disc diffusion assay. The assay is classed as functional. As to conditions: read-out: DIZ. The procedure, abridged: as §2
Assay [12] has as its system Candida albicans. The assay is described as follows: Antifungal activity against Candida albicans in yeast extract-peptone-glucose medium at 375 ug/ml after 48 hrs by disc diffusion assay in presence of 0.01% of sodium dodecylsulphate. To be noted: read-out: DIZ. The assay is classed as functional. The procedure, abridged:
as §1

The test system of assay [13] is Candida albicans. The assay is described as follows: Antifungal activity against Candida albicans in yeast extract-peptone-glucose medium at 500 ug/ml after 48 hrs by disc diffusion assay. The assay is classed as functional. As to conditions: read-out: DIZ. The procedure, abridged:
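Solid-phase assay on YEPD agar spread with a set number of C. albicans cells. Compound solution and reference solvent spotted onto 0.5 cm discs. Plates incubated at 30 °C, and inhibition zone diameter measured against solvent control.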

The test system of assay [14] is Candida albicans. The assay is described as follows: Antifungal activity against Candida albicans in yeast extract-peptone-glucose medium at 500 ug/ml after 48 hrs by disc diffusion assay in presence of 0.01% of sodium dodecylsulphate. The assay is classed as functional. As to conditions: read-out: DIZ. The procedure, abridged: (§3)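 Disc diffusion on YEPD agar containing a cell-wall-disrupting agent (SDS, Congo red or calcofluor white) and spread with a set number of C. albicans cells. Compound and reference solvent spotted on 0.5 cm discs. Incubated at 30 °C, then inhibition zone diameter measured against solvent.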

Assay [15] deals with Candida albicans. The assay is described as follows: Antifungal activity against Candida albicans in yeast extract-peptone-glucose medium at 500 ug/ml after 48 hrs by disc diffusion assay in presence of 100 ug/ml of calcofluor white. The assay is classed as functional. The procedure, abridged:
as §3

The subject of assay [16] is Candida albicans. Kind of assay: Antifungal activity against Candida albicans in yeast extract-peptone-glucose medium at 500 ug/ml after 48 hrs by disc diffusion assay in presence of 150 ug/ml of congo red. It is filed as functional. Put shortly:
as §3

For assay [17], the system named is Candida albicans. The assay is described as follows: Antifungal activity against Candida albicans in yeast extract-peptone-glucose medium at 500 ug/ml after 48 hrs by disc diffusion assay in presence of rhodamine 6G.
For assay [18], the system named is Candida albicans. The assay is described as follows: Antifungal activity against Candida albicans in yeast extract-peptone-glucose medium at 300 ug/ml after 48 hrs by disc diffusion assay in presence of […]. The assay is classed as functional. Put shortly:
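This is a C. albicans disc diffusion on YEPD agar containing rhodamine 6G, a substrate of the Cdr1p/Cdr2p ATP-dependent efflux pumps, to test for enhanced R6G toxicity. A set number of cells was spread, and 0.5 cm discs were spotted with compound solution or reference solvent. Plates were incubated at 30 °C and the zone diameter was measured.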

The test system of assay [19] is Candida albicans. Kind of assay: Antifungal activity against Candida albicans in yeast extract-peptone-glucose medium at 300 ug/ml after 48 hrs by disc diffusion assay in presence of 150 ug/ml of congo red. It is filed as functional. The procedure, abridged: as §1
Assay [20] relates to Candida albicans. The assay is described as follows: Antifungal activity against Candida albicans in yeast extract-peptone-glucose medium at 300 ug/ml after 48 hrs by disc diffusion assay in presence of 0.01% of sodium dodecylsulphate. As to conditions: read-out: DIZ. The assay is classed as functional. Put shortly:
as §1

The subject of assay [21] is Escherichia coli. Kind of assay: Antibacterial activity against Escherichia coli harboring ampicillin-resistance gene encoding plasmid at 300 ug/ml after 24 hrs by disc diffusion assay. The assay is classed as functional. To be noted: read-out: DIZ. Put shortly: as §2
Assay [22] concerns Escherichia coli. Kind of assay: Antibacterial activity against Escherichia coli harboring ampicillin-resistance gene encoding plasmid at 250 ug/ml after 24 hrs by disc diffusion assay. It is filed as functional. As to conditions: read-out: DIZ. The procedure, abridged: as §2
In assay [23] the test system is Candida albicans. The assay is described as follows: Antifungal activity against Candida albicans in yeast extract-peptone-glucose medium at 300 ug/ml after 48 hrs by disc diffusion assay. As to conditions: read-out: DIZ. The assay is classed as functional. The procedure, abridged:
as §1

With `O=C(C(=O)N1CCOCC1)c1cn(CCCCn2cc(C(=O)C(=O)N3CCOCC3)c3ccccc32)c2ccccc12`, the “diameter of the inhibition zone (DIZ)” value is recorded as 7.5 mm in the assay on Candida albicans [1], 5 mm in the assay with Candida albicans [5] and 7.5 mm with Candida albicans [6]. In addition, the values for the zone of inhibition at 250 µg/mL with Candida albicans [2] and with Candida albicans [4] were 7 mm and 6 mm, respectively. In addition, in the assay on Escherichia coli [3], the zone of inhibition at 333 µg/mL worked out at 10 mm.

On to `O=C(C(=O)N1CCCC1)c1cn(CCCCCn2cc(C(=O)C(=O)N3CCCC3)c3ccccc32)c2ccccc12`, for which the zone of inhibition at 375 µg/mL with Candida albicans [7] was 5.5 mm; with Candida albicans [12] it was 6 mm. Moreover, the results for the “diameter of the inhibition zone (DIZ)” value with Candida albicans [8], in the assay with Candida albicans [9] and in the assay on Candida albicans [10] were 6.5 mm, 8 mm and 5.5 mm, respectively. Besides, the zone of inhibition at 500 µg/mL with Escherichia coli [11] came to 8 mm.

In the case of `O=C(C(=O)N1CCCCC1)c1cn(CCCn2cc(C(=O)C(=O)N3CCCCC3)c3cc(Br)ccc32)c2ccc(Br)cc12`, the zone of inhibition at 500 µg/mL in the assay on Candida albicans [13] was 6 mm; with Candida albicans [14], 8 mm; with Escherichia coli [11], 9 mm. Also, the “diameter of the inhibition zone (DIZ)” value in the assay with Candida albicans [15] was 6.5 mm; in the assay with Candida albicans [16] it was 9.5 mm; in the assay on Candida albicans [17] it was 7.5 mm.

Consider `O=C(C(=O)N1CCCCC1)c1cn(Cc2ccc(Cn3cc(C(=O)C(=O)N4CCCCC4)c4ccccc43)cc2)c2ccccc12`, for which the “diameter of the inhibition zone (DIZ)” value worked out at 6 mm with Candida albicans [18] and 7.5 mm in the assay on Candida albicans [19]. Besides, the zone of inhibition at 300 µg/mL with Candida albicans [20] is 7.5 mm; in the assay on Escherichia coli [21] it was 9 mm.

`O=C(C(=O)N1CCOCC1)c1cn(Cc2ccc(Cn3cc(C(=O)C(=O)N4CCOCC4)c4ccccc43)cc2)c2ccccc12`: the “diameter of the inhibition zone (DIZ)” value with Candida albicans [1], with Candida albicans [5] and with Candida albicans [6] was 6 mm each time. The results for the zone of inhibition at 250 µg/mL in the assay with Candida albicans [2], in the assay on Escherichia coli [22] and in the assay with Candida albicans [4] were 6.5 mm, 10.5 mm and 6.5 mm, respectively.

Consider `OC(Cn1cncn1)(Cn1cncn1)c1ccc(F)cc1F` [FLUCONAZOLE], for which the zone of inhibition at 300 µg/mL in the assay with Candida albicans [23] turned out to be 15 mm.

Consider `Clc1ccc(COC(Cn2ccnc2)c2ccc(Cl)cc2Cl)c(Cl)c1` (stereo not given) [MICONAZOLE], for which the zone of inhibition at 300 µg/mL in the assay with Candida albicans [23] is 12 mm.
